Source: PubChem BioAssay
NPY-Y1 PAM-ag: NPY-Y1 receptor potentiators or agonists, primary screen, cell-based. activation, % at 3.6 µM. NPY-Y1 expressing cells, potentiator/agonist activation. 220,000 tested, 0.37% active. Neuropeptide Y receptor type 1 (Homo sapiens), P25929; in the data active means activation above about 33%, passing the limit was not always enough;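 further: cells stimulated with NPY at EC10 then isoproterenol at EC100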
Target sequence (P25929 whole entry, looked up): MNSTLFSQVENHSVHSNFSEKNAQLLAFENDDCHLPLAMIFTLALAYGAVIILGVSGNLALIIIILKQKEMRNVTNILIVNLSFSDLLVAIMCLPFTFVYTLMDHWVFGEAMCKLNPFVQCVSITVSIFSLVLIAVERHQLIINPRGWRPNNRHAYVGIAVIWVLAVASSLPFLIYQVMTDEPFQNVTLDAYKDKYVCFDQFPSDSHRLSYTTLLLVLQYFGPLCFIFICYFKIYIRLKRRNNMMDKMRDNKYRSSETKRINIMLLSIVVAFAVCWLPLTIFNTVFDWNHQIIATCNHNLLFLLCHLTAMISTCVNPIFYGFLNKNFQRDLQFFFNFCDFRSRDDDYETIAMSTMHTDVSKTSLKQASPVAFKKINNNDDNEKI
NPY Y2 blocker: NPY-Y2 receptor antagonists, primary screen, cell-based | Neuropeptide Y receptor type 2 (Homo sapiens), P49146 | NPY-Y2 expressing cells, antagonist mode | inhibition, % at 2.7 µM | 140,000 tested, 0.99% active; in the data active means inhibition above about 17%
Target sequence (P49146 whole entry, looked up): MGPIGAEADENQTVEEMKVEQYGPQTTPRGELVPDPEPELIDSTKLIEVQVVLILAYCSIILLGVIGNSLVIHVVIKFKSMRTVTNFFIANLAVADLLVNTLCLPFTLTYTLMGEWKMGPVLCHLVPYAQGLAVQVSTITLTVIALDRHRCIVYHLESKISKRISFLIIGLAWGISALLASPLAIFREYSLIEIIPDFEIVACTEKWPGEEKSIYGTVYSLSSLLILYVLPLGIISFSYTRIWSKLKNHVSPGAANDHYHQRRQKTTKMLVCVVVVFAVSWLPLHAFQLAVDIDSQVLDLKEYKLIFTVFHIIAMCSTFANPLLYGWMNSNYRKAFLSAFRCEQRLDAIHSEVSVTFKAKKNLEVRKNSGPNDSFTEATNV
NPY-Y1 antag: NPY-Y1 receptor antagonists, primary screen, cell-based. Neuropeptide Y receptor type 1 (Homo sapiens), P25929. HEK293-CNG Y1 cells, membrane potential fluorescence; NPY at EC95, then isoproterenol. inhibition, % at 3.6 µM. 200,000 tested, 1% active. AID 1040, 2008;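 active means inhibition above the campaign mean inhibition of all tested compounds plus 3 SD, cut at about 20% in these data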
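Test system: HEK293 cells co-expressing NPY Y1 receptor and cyclic-nucleotide gated channel; Also added: NPY (25 nM), isoproterenol (1 µM), Ro 20-1724 (25 µM); Compound dosing: one concentration, 3.6 µM, in 0.4% DMSO; Timing: dye 3 h, compound 60 min room temperature, stimulation 45 min; Technique: Membrane-potential fluorescent dye readout.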
bCat nuc transl: modulators of beta-catenin nuclear translocation, primary screen, imaging, HeLa cells, immunofluorescence, high-content. nuclear translocation activity, % at 5 µM. 190,000 tested, 0.3% active. AID 1665, 2009;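 active means nuclear translocation activity above 50% at 5 µM, with a well cell count of 50 or more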;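 further: per-cell ratio of nuclear to cytoplasmic median beta-catenin stain intensity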
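assay system = human HeLa cells, endogenous beta-catenin | times = compound treatment 24 h, 37°C, 5% CO2 | detection = Anti-beta-catenin immunofluorescence on PFA-fixed, Triton-permeabilized cells, DAPI nuclei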
NPY-Y2 PAM-ag: NPY-Y2 potentiators or agonists, primary screen, cell-based | AID 1359, 2008 | cells expressing NPY-Y2, potentiator/agonist read-out | 220,000 tested, 0.45% active | activation, % at 3.6 µM | Neuropeptide Y receptor type 2 (Homo sapiens), P49146; in the data active means activation above about 27%;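 further: cells stimulated with NPY near EC25 plus isoproterenol at EC100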
MT stabilize HCS: microtubule stabilizers in HeLa cells, primary screen, imaging, high-content imaging; HeLa tubulin immunostaining HCS, 24 h; share of cells brighter than vehicle mean+2SD; % tubulin-high responders, % at 10 µM; 200,000 tested, 0.83% active; AID 2205, 2009;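 active means plate Z-score above 3 for both tubulin-high and condensed-nucleus cell shares, with cell loss under 80%, at 10 µM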;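 further: anti alpha tubulin signal scored within the nucleus-defined area of each cell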
NPY-Y2 confirm: NPY-Y2 potentiators or agonists, confirmation, cell-based; shares compounds with NPY-Y2 PAM-ag; AID 1539, 2009; activation, % at 3.6 µM; cell-based NPY-Y2 potentiator/agonist assay; 450 tested, 20% active; in the data active means activation above about 33%
NPY-Y1 potentiator: NPY-Y1 potentiators or agonists, counter-screen for NPY-Y2 potentiator project, cell-based, fluorescence; shares compounds with NPY-Y2 PAM-ag; Y1 HEK293-CNG cells, membrane potential fluorescence; activation, % at 3.6 µM; 450 tested, 20% active; in the data active means activation above about 45%;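 further: cells stimulated with submaximal NPY then isoproterenol with phosphodiesterase inhibitor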
NPY-Y1 ag 2: NPY-Y1 direct agonists, selectivity assay for NPY-Y2 potentiator project, cell-based, fluorescence. shares compounds with NPY-Y2 PAM-ag. 450 tested, 37% active. activation, % at 3.6 µM. HEK293 Y1-CNGC, membrane potential fluorescence, agonism;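 active means activation above the mean of DMSO-only control wells plus 3 SD, cut at about 18% in these data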;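 further: cells stimulated with 1 µM isoproterenol plus the PDE inhibitor Ro 20-1724; Y1 agonists lower the membrane potential dye signal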
CNGC inh: CNGC cAMP sensor activity inhibitors, counter-screen for NPY-Y2 potentiator project, cell-based, HEK293-CNG parental, membrane potential fluorescence | shares compounds with NPY-Y2 PAM-ag | isoproterenol cAMP | inhibition, % at 3.6 µM | 450 tested, 32% active | AID 1703, 2009;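 active means inhibition above the control-well mean plus 3 SD of those wells, cut at about 22% in these data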
Y2 agonist ctr: NPY-Y2 direct agonists, counter-screen for NPY-Y2 potentiator project, cell-based, fluorescence | shares compounds with NPY-Y2 PAM-ag | 450 tested, 56% active | activation, % at 3.6 µM | HEK293 Y2/CNGC cells, membrane potential fluorescence, agonist mode;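 active means activation above the mean of solvent-only control wells plus 3 SD, cut at about 10% in these data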;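 further: cells stimulated by isoproterenol with no NPY added so direct agonism is tested; agonism lowers probe fluorescence through less cAMP and CNG channel opening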
Each line names hits and unclear results; the compound was inactive in the other large screens (follow-up assays come after a bar, where shown). An excerpt weighted towards active compounds, which were near 2.6% of everything screened.

CCOC(=O)c1c(C)sc2c1N(C(=O)CCl)c1cc(Cl)ccc1S2	NPY-Y2 PAM-ag 38 | NPY-Y2 confirm inactive | NPY-Y1 potentiator inactive | NPY-Y1 ag 2 34 | CNGC inh inactive | Y2 agonist ctr inactive
O=C(c1cc(COc2c(F)cccc2F)on1)N1CCC(c2ccncc2)CC1	NPY-Y2 PAM-ag 36 (no result: NPY Y2 blocker) | NPY-Y2 confirm inactive | NPY-Y1 potentiator inactive | NPY-Y1 ag 2 inactive | CNGC inh inactive | Y2 agonist ctr inactive
Cc1ccc(NCC(O)C(O)C(O)CO)cc1C (centres undefined)	none
CC(C)(C)n1nnnc1C(c1ccccn1)N(Cc1ccccc1)Cc1ccc(Cl)cc1 (centres undefined)	none
O=S(=O)(c1cccc(NC(=S)N2CCN(c3cccc(Cl)c3)CC2)c1)C(F)F	NPY-Y2 PAM-ag 30 | NPY-Y2 confirm inactive | NPY-Y1 potentiator inactive | NPY-Y1 ag 2 inactive | CNGC inh inactive | Y2 agonist ctr 17
Cc1cccc2c(N)c3c(nc12)CCCC3 (tested in a mixture with another compound)	NPY-Y2 PAM-ag 49 (no result: NPY Y2 blocker) | NPY-Y2 confirm 52 | NPY-Y1 potentiator 64 | NPY-Y1 ag 2 inactive | CNGC inh inactive | Y2 agonist ctr 48
CCc1ccc(/C(C)=N\Nc2ccc([N+](=O)[O-])cc2)cc1	NPY-Y2 PAM-ag 39 | NPY-Y2 confirm inactive | NPY-Y1 potentiator inactive | NPY-Y1 ag 2 24 | CNGC inh 30 | Y2 agonist ctr 30
Cc1ccc(-c2cnn(-c3cccc(C(F)(F)F)c3)c2N)cc1	NPY-Y2 PAM-ag 35 | NPY-Y2 confirm 52 | NPY-Y1 potentiator 58 | NPY-Y1 ag 2 44 | CNGC inh 32 | Y2 agonist ctr 60
Cc1cc(CN(C)C(=O)c2cc(COc3ccc4ncccc4c3)on2)on1	NPY-Y2 PAM-ag 38 (no result: NPY Y2 blocker) | NPY-Y2 confirm inactive | NPY-Y1 potentiator inactive | NPY-Y1 ag 2 inactive | CNGC inh inactive | Y2 agonist ctr inactive
Cc1cccc2c1CC(C)(C)N=C2C1=C(O)CC(C)(C)CC1=O	NPY-Y2 PAM-ag 76 | NPY-Y2 confirm inactive | NPY-Y1 potentiator inactive | NPY-Y1 ag 2 inactive | CNGC inh inactive | Y2 agonist ctr inactive
CCCC(=O)c1ccc2c(c1)OCCO2	none
O=[N+]([O-])c1cc(Cl)cc(/C=N/Nc2nc3ccccc3s2)c1O	NPY-Y2 PAM-ag 28 (no result: NPY Y2 blocker) | NPY-Y2 confirm 60 | NPY-Y1 potentiator 68 | NPY-Y1 ag 2 69 | CNGC inh 63 | Y2 agonist ctr 66
CS(=O)(=O)NCc1nnc(SCc2ccc(C(F)(F)F)cc2)o1	NPY-Y2 PAM-ag 102 (no result: NPY Y2 blocker, NPY-Y1 antag, MT stabilize HCS) | NPY-Y2 confirm inactive | NPY-Y1 potentiator inactive | NPY-Y1 ag 2 inactive | CNGC inh inactive | Y2 agonist ctr inactive
CN(C)S(=O)(=O)Oc1cccc(C(=O)Nc2ccc(Cl)cc2)c1	NPY-Y2 PAM-ag 48 | NPY-Y2 confirm inactive | NPY-Y1 potentiator inactive | NPY-Y1 ag 2 inactive | CNGC inh inactive | Y2 agonist ctr inactive
COC(=O)c1ccc2c(=O)n(CC3CCCO3)c(SCC(=O)Nc3ccc(OC)cc3OC)nc2c1 (centres undefined)	none (no result: NPY Y2 blocker, NPY-Y1 antag, MT stabilize HCS)
Oc1ccc(O)c(Cc2nc3ccccc3s2)c1	NPY-Y2 PAM-ag 29, MT stabilize HCS 13 (no result: NPY Y2 blocker) | NPY-Y2 confirm inactive | NPY-Y1 potentiator inactive | NPY-Y1 ag 2 inactive | CNGC inh inactive | Y2 agonist ctr inactive
CN(/N=C/c1ccc(O)cc1O)c1nc(-c2ccccc2)cc(-c2ccccc2)n1	none
O=C1C(Cc2ccc3[nH]ccc3c2)NC(=S)N1c1ccccc1 (centres undefined)	none (no result: NPY Y2 blocker, NPY-Y1 antag, MT stabilize HCS)
CN(C(=O)CSC1=NC2C(N=N1)c1cc(Br)ccc1N2C)C1CCCCC1 (centres undefined)	none (no result: NPY Y2 blocker)
CC1CCN(CCNC(=S)Nc2ccc(Cl)cc2)CC1	none (no result: NPY Y2 blocker)
C=CCn1c(SCc2ccc(F)cc2)nc2c1c(=O)[nH]c(=O)n2C	none (no result: bCat nuc transl)
O=c1[nH]c(/C=C\c2cccnc2)c([N+](=O)[O-])c(=O)[nH]1	NPY-Y2 PAM-ag 37 (no result: NPY Y2 blocker) | NPY-Y2 confirm inactive | NPY-Y1 potentiator inactive | NPY-Y1 ag 2 39 | CNGC inh 27 | Y2 agonist ctr 31
COc1ccc(-c2csc(N3CCN(c4cc(C)nc5ccccc45)CC3)n2)cc1OC	NPY-Y2 PAM-ag 32 (no result: NPY Y2 blocker) | NPY-Y2 confirm 40 | NPY-Y1 potentiator inactive | NPY-Y1 ag 2 inactive | CNGC inh 33 | Y2 agonist ctr 29
COc1ccc(-c2cc(C(=O)O)c3c(C)nn(-c4ccccn4)c3n2)cc1	none
Cc1ccc2[nH]c(=O)c(CNC(C)C)cc2c1	NPY-Y2 PAM-ag 99 | NPY-Y2 confirm inactive | NPY-Y1 potentiator inactive | NPY-Y1 ag 2 inactive | CNGC inh inactive | Y2 agonist ctr inactive
COc1ccc(S(N)(=O)=O)cc1C(=O)NCCCN1CCN(c2ccccc2OC)CC1	NPY-Y2 PAM-ag 76 | NPY-Y2 confirm inactive | NPY-Y1 potentiator inactive | NPY-Y1 ag 2 inactive | CNGC inh inactive | Y2 agonist ctr inactive
CC(=O)Nc1ccc2nc(SCC(=O)O)sc2c1	none
Cc1nc(SCc2ccccc2)c(C(F)(F)F)c(=O)[nH]1	none (no result: bCat nuc transl)
CC1=CC(=O)C(C(C)C)=C/C1=N/OS(=O)(=O)c1ccccc1	NPY-Y2 PAM-ag 63 (no result: NPY Y2 blocker, NPY-Y1 antag, MT stabilize HCS) | NPY-Y2 confirm inactive | NPY-Y1 potentiator inactive | NPY-Y1 ag 2 inactive | CNGC inh inactive | Y2 agonist ctr 22
CC1CCCC(NC(=O)COC(=O)/C=C/c2ccc(S(=O)(=O)N3CCOCC3)cc2)C1C (centres undefined)	none (no result: NPY Y2 blocker, NPY-Y1 antag, MT stabilize HCS)
COc1ccc(S(=O)(=O)N2CCOCC2)cc1NC(=O)CSc1nnc2ccccn12	none (no result: NPY Y2 blocker)
